These results are taken from ChEMBL document CHEMBL1129067, “Dioxabicyclooctanyl naphthalenenitriles as nonredox 5-lipoxygenase inhibitors: structure-activity relationship study directed toward the improvement of metabolic stability” (J Med Chem, 1996).

pIC50: −log10 of the molar value.

Experiment [1] deals with T1, Polyunsaturated fatty acid 5-lipoxygenase (Homo sapiens, UniProt P09917).
T1 sequence (P09917 whole entry): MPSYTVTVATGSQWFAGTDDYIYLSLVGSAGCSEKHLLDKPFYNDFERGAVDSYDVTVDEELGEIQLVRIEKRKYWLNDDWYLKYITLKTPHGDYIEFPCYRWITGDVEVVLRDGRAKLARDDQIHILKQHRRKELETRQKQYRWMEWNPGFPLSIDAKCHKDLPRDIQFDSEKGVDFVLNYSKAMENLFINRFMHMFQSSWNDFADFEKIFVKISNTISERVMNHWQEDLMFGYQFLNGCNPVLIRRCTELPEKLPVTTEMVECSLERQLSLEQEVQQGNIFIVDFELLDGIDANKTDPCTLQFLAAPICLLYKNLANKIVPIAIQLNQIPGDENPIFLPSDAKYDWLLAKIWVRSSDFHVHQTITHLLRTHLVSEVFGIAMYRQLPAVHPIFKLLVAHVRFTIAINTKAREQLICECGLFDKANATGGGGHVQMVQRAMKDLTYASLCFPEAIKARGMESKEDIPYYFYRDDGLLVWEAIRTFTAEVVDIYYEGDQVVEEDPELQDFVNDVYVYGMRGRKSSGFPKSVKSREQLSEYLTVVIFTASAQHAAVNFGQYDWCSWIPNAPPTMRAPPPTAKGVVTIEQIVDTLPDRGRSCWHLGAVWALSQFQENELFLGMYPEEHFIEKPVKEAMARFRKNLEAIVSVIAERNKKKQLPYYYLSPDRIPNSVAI
Description: Potency to inhibit oxidation of arachidonic acid by recombinant human 5-lipoxygenase.

The species entered for experiment [2] is Homo sapiens. Description: Compound was tested for the inhibition of LTB4 production in human whole blood (HWB). In kind it is functional. In outline: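 LTB4 generation measured in human whole blood. IC50 values are the mean of at least two independent titrations, though some values come from a single titration. Where more than two IC50 values were determined, the 95% confidence limits were within 90% of the mean.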

Experiment [3] is filed under the species Homo sapiens. Description: Test inhibition of LTB4 production in human peripheral blood polymorphonuclear leukocytes (HPMN). The experiment is classed as functional. The method in brief:
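LTB4 generation measured in human peripheral blood polymorphonuclear leukocytes. IC50 values are the mean of at least two independent determinations, though some values come from a single titration.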

Take `CC1CC(O)(c2cccc(COc3ccc4c(-c5ccccc5)c5c(cc4c3)C(=O)OC5)c2)CC(C)O1` (centres undefined): the pIC50 in experiment [1] is 6.74; in experiment [2] (Homo sapiens, Blood), 6.05; in experiment [3] (Homo sapiens), 8.52.
`Cn1nnnc1-c1cc(-c2ccccc2)c2ccc(OCc3cccc(C4(O)CCOCC4)c3)cc2c1`: the pIC50 in experiment [1] is 5.52; in experiment [2] (Homo sapiens, Blood), under 5.00; in experiment [3] (Homo sapiens), under 7.17.
In the same order, the values of `OC1(c2cccc(COc3ccc4c(-c5ccoc5)cc(C5=NCCO5)cc4c3)c2)CCOCC1` are 7.15, 7.30 and 8.52.
In the same order, the values of `O=C1CC(O)(c2cccc(COc3ccc4c(-c5ccccc5)c5c(cc4c3)C(=O)OC5)c2)CCO1` (centres undefined) are 6.41, under 5.52 and 7.46.
On the same counts, the results for `N#Cc1cc(-c2ccccc2)c2ccc(OCc3cccc(C4(O)CCOCC4)c3)cc2c1` are 6.92, 7.00 and 8.52.
As to `CC1OC(=O)c2cc3cc(OCc4cccc(C5(O)CCOCC5)c4)ccc3c(-c3ccccc3)c21` (centres undefined), the pIC50 is 5.89 in experiment [1]; under 5.52 in experiment [2] (Homo sapiens, Blood); 6.82 in experiment [3] (Homo sapiens).
In the same order, the values of `O=C1OCc2c1cc1cc(OCc3cccc(C4(O)CCOCC4)c3)ccc1c2-c1cccnc1` are 6.14, 5.92 and 7.60.
On the same counts, the results for `O=C1OCc2c1cc1cc(OCc3cccc(C4(O)CCOCC4)c3)ccc1c2-c1ccc(F)cc1` are 6.85, 6.39 and 8.52.
In the case of `O=C1OCc2c1cc1cc(OCc3cccc(C4(O)CCOCC4)c3)ccc1c2-c1ccc(Cl)cc1`, the pIC50 in experiment [1] is 5.26; in experiment [2] (Homo sapiens, Blood), under 5.52; in experiment [3] (Homo sapiens), 7.59.
On the same counts, the results for `COCc1cc(-c2ccccc2)c2ccc(OCc3cccc(C4(O)CCOCC4)c3)cc2c1` are 6.80, 6.70 and 8.40.
In the case of `N#Cc1cc(-c2ccoc2)c2ccc(OCc3cccc(C4(O)CC5COC(C4)O5)c3)cc2c1` (centres undefined), the pIC50 is 6.72 in experiment [1]; 6.82 in experiment [2] (Homo sapiens, Blood); 8.52 in experiment [3] (Homo sapiens).
On to `O=C1OCc2c1cc1cc(OCc3cccc(C4(O)CC5COC(C4)O5)c3)ccc1c2-c1ccoc1` (stereo in doubt; 3v), for which the pIC50 in experiment [1] was 6.47; in experiment [2] it was 5.68; in experiment [3], 7.68.
Consider `COC1(c2cc(F)cc(OCc3ccc4c(ccc(=O)n4C)c3)c2)CCOCC1` [ZD-2138], for which the negative-log IC50 (pIC50) is 6.48 in experiment [1]; 7.10 in experiment [2] (Homo sapiens, Blood); 8.00 in experiment [3] (Homo sapiens).

Usually pIC50 stands for the IC50 on a negative log10 scale, so that one unit is a factor of ten.
